Measurements as given in ChEMBL document CHEMBL1139765, “Synthesis, resolution, and antiplatelet activity of 3-substituted 1(3H)-isobenzofuranone” (2007).

Tests used:
Plasma [1] = assay: Antiplatelet activity in human platelet rich plasma assessed as inhibition of ADP-induced platelet aggregation; type: functional
How it was run: (§1)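 PRP was prepared from whole blood of healthy volunteers. Compounds were added to PRP at 10, 20, 50 and 100, with aspirin at 5 as reference and PEG-400 as vehicle control. Aggregation was induced with ADP or arachidonic acid, and IE50 was derived from the concentration series.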

Plasma [2] = assay: Antiplatelet activity in human platelet rich plasma assessed as inhibition of arachidonic acid-induced platelet aggregation; type: functional; how it was run: as §1

CCCCCCCC1OC(=O)c2ccccc21 (configuration not stated)
IE50 (Plasma [1]): 153 µM | IE50 (Plasma [2]): 16.1 µM

CC(C)CC[C@H]1OC(=O)c2ccccc21
IE50 (Plasma [1]): 116 µM | IE50 (Plasma [2]): 14.3 µM

CCCC[C@H]1OC(=O)c2ccccc21
IE50 (Plasma [1]): 94.7 µM | IE50 (Plasma [2]): 13.2 µM

CC(C)CCC1OC(=O)c2ccccc21 (configuration not stated)
IE50 (Plasma [1]): 201 µM | IE50 (Plasma [2]): 15.4 µM

CCCCC/C=C1\OC(=O)c2ccccc21
IE50 (Plasma [1]): 243 µM | IE50 (Plasma [2]): 17.1 µM

CCCCCCC[C@@H]1OC(=O)c2ccccc21
IE50 (Plasma [1]): 176 µM | IE50 (Plasma [2]): 18.7 µM

CCC/C=C1\OC(=O)c2ccccc21 [Z-butylidenephthalide]
IE50 (Plasma [1]): 204 µM | IE50 (Plasma [2]): 16.1 µM

CCCCCC1OC(=O)c2ccccc21 (configuration not stated)
IE50 (Plasma [1]): 180 µM | IE50 (Plasma [2]): 16.4 µM

CC[C@H]1OC(=O)c2ccccc21
IE50 (Plasma [1]): 114 µM | IE50 (Plasma [2]): 14.1 µM

CC(C)CC[C@@H]1OC(=O)c2ccccc21
IE50 (Plasma [1]): 207 µM | IE50 (Plasma [2]): 17.2 µM

CCCCCC[C@H]1OC(=O)c2ccccc21
IE50 (Plasma [1]): 139 µM | IE50 (Plasma [2]): 14.4 µM

CCCC[C@@H]1OC(=O)c2ccccc21 [(3S)-BUTYLPHTHALIDE]
IE50 (Plasma [1]): 193 µM | IE50 (Plasma [2]): 16.1 µM

CCCC1OC(=O)c2ccccc21 (configuration not stated)
IE50 (Plasma [1]): 133 µM | IE50 (Plasma [2]): 14.9 µM

CC/C=C1\OC(=O)c2ccccc21
IE50 (Plasma [1]): 171 µM | IE50 (Plasma [2]): 16.1 µM

CCCC/C=C1\OC(=O)c2ccccc21
IE50 (Plasma [1]): 201 µM | IE50 (Plasma [2]): 17.6 µM

CC(=O)Oc1ccccc1C(=O)O [ASPIRIN]
IE50 (Plasma [1]): 118 µM | IE50 (Plasma [2]): 12.3 µM

CCCCC[C@@H]1OC(=O)c2ccccc21
IE50 (Plasma [1]): 203 µM | IE50 (Plasma [2]): 17.9 µM

CCCCC[C@H]1OC(=O)c2ccccc21
IE50 (Plasma [1]): 178 µM | IE50 (Plasma [2]): 15.1 µM

CCC1OC(=O)c2ccccc21 (configuration not stated)
IE50 (Plasma [1]): 164 µM | IE50 (Plasma [2]): 15.2 µM

CCCCCC[C@@H]1OC(=O)c2ccccc21
IE50 (Plasma [1]): 217 µM | IE50 (Plasma [2]): 18.5 µM

CCCCCCC1OC(=O)c2ccccc21 (configuration not stated)
IE50 (Plasma [1]): 220 µM | IE50 (Plasma [2]): 15.8 µM

CC[C@@H]1OC(=O)c2ccccc21
IE50 (Plasma [1]): 209 µM | IE50 (Plasma [2]): 16.9 µM

CCCCC1OC(=O)c2ccccc21 (stereo not drawn) [RAC-3-N-BUTYLPHTHALIDE]
IE50 (Plasma [1]): 170 µM | IE50 (Plasma [2]): 14.5 µM

CCCCCCC[C@H]1OC(=O)c2ccccc21
IE50 (Plasma [1]): 143 µM | IE50 (Plasma [2]): 14.7 µM

CCCCCC/C=C1\OC(=O)c2ccccc21
IE50 (Plasma [1]): 289 µM | IE50 (Plasma [2]): 18 µM

C/C=C1\OC(=O)c2ccccc21
IE50 (Plasma [2]): 16 µM

CCC[C@H]1OC(=O)c2ccccc21
IE50 (Plasma [1]): 112 µM | IE50 (Plasma [2]): 13.8 µM

CC(C)C/C=C1\OC(=O)c2ccccc21
IE50 (Plasma [1]): 204 µM | IE50 (Plasma [2]): 17.9 µM

CCC[C@@H]1OC(=O)c2ccccc21
IE50 (Plasma [1]): 142 µM | IE50 (Plasma [2]): 16.9 µM
